The test system of one experiment is B16. Description: Antitumor efficacy against B-16 tumor cell line, activity is expressed as […] survival time (MST) at the dose of 1.6 mg/kg. The arrangement: dose 1.6 mg/kg. It is filed as functional, organism-based. The following applies: Mus musculus. The gist of the method: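 Mice bearing B-16 tumor were dosed once daily on days 1–9. Read-out was median survival time in days, with T/C relative to control MST.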

Experiment [1] deals with L1210. The experiment can be described thus: Antitumor efficacy against L1210 tumor cell line, activity is expressed as […] survival time (MST) at the dose of 10 mg/kg. It is filed as functional, organism-based. The arrangement: dose 10 mg/kg. To be noted: Mus musculus. The gist of the method:
(§1)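 Murine L-1210 leukemia, ascitic form, with compound given on day 1 (a single ip dose on day 1 in mg/kg in one table). Activity was scored as median survival time in days, with T/C relative to untreated controls. A cisplatin positive control was run in each test.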

Experiment [2] deals with L1210. Description: Antitumor efficacy against L1210 tumor cell line, activity is expressed as […] survival time (MST) at the dose of 6 mg/kg. It is filed as functional, organism-based. The arrangement: dose 6 mg/kg. The following applies: Mus musculus. The gist of the method:
as §1

The subject of experiment [3] is L1210. Description: Antitumor efficacy against L1210 tumor cell line, activity is expressed as […] survival time (MST) at the dose of 8 mg/kg. It counts as functional, organism-based. Details: dose 8 mg/kg. To be noted: Mus musculus. The gist of the method: as §1
In a further experiment the test system is M5076. Description: Antitumor efficacy against M5076 tumor cell line, activity is expressed as […] survival time (MST) at the dose of 4.8 mg/kg. The arrangement: dose 4.8 mg/kg. It is filed as functional, organism-based. To be noted: Mus musculus. In outline: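 M5076 tumor-bearing mice were dosed on days 1 and 4. Median survival time in days was recorded and T/C calculated against control MST.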

Another experiment concerns M5076 (mouse). The experiment can be described thus: Antitumor efficacy against M5076 tumor cell line, activity is expressed as […] survival time (MST) at the dose of 4.8 mg/kg.

Values joined by “and” are separate entries in the source; they are usually repeats but may differ in a detail not shown here. Identical values can stand only once.

As to CISPLATIN, the MST was 213 with B16; 150 in the experiment on L1210 [2]; 186 and 167 and 164 in the experiment on L1210 [3]; 166 with M5076; 200 in the experiment with M5076 (mouse). Besides, the Survival time as % of untreated control (T/C) in the experiment on L1210 [1] was 193 (2×) and 200 (2×) and 186.

The values are drawn from ChEMBL document CHEMBL1124874, “Antitumor and DNA-binding properties of a group of oligomeric complexes of Pt(II) and Pt(IV)” (J Med Chem, 1990).
